Legend:
[1] = biological target: T1, Type-1 angiotensin II receptor (Bos taurus, UniProt P25104); experiment: Inhibition of specific binding of [125 I ] Angiotensin-II (0.2 nM) to bovine adrenal cortex; type: tissue-based
T1 sequence (P25104 whole entry): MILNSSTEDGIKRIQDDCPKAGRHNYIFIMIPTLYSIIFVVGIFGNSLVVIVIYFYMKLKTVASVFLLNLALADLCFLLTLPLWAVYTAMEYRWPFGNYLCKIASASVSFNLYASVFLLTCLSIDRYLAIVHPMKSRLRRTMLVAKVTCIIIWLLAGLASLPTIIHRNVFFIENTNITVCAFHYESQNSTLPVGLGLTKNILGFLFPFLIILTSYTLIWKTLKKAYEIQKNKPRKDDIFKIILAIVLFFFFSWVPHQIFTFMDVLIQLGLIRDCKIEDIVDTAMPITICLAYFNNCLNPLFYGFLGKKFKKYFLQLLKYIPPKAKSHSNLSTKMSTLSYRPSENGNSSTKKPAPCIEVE

[2] = biological target: T2, Angiotensin II receptor (Rattus norvegicus) (UniProt P29089+P25095+P35351); experiment: Percent inhibition of the Angiotensin-II (0.1ug/kg, iv) induced pressor response after 3 hours of administration (1 mg/kg po) in rats; type: functional, organism-based
Method in brief: (§1)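 Conscious male Sprague-Dawley rats dosed orally with test compound; pressor response to AII challenge (0.1 µg/kg iv) measured at 3 and 7 h after dosing and expressed as percent inhibition. Duplicate experiments, with n = 3 for some compounds; variation in % inhibition under 30%.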

[3] = biological target: T2, Angiotensin II receptor (Rattus norvegicus); experiment: Percent inhibition of the Angiotensin-II (0.1ug/kg, iv) induced pressor response after 7 hours of administration (1 mg/kg po) in rats; type: functional, organism-based; method in brief: as §1

IC50 [1] | inhibition [2] | inhibition [3] | Structure (SMILES)
440 nM |  |  | CCOCc1nc2cccc(C(=O)O)c2n1Cc1ccc(-c2ccccc2-c2nnn[nH]2)cc1
 | 97% | 80% | COc1nc2cccc(C(=O)O)c2n1Cc1ccc(-c2ccccc2-c2nn[nH]n2)cc1
850 nM |  |  | C=CCOc1nc2cccc(C(=O)OC)c2n1Cc1ccc(-c2ccccc2-c2nnn[nH]2)cc1
 | 36% | 9% | COC(=O)c1cccc2nc(OCC(F)(F)F)n(Cc3ccc(-c4ccccc4-c4nn[nH]n4)cc3)c12
> 1000 nM |  |  | O=C(O)c1cccc2nc(N3CCCCC3)n(Cc3ccc(-c4ccccc4-c4nnn[nH]4)cc3)c12
46 nM |  |  | CCc1nc2cccc(C(=O)O)c2n1Cc1ccc(-c2ccccc2-c2nnn[nH]2)cc1
440 nM |  |  | CCSc1nc2cccc(C(=O)OC)c2n1Cc1ccc(-c2ccccc2-c2nn[nH]n2)cc1
190 nM |  |  | Cc1nc2cccc(C(=O)O)c2n1Cc1ccc(-c2ccccc2-c2nnn[nH]2)cc1
1000 nM |  |  | CCCOc1nc2cccc(C(=O)OCC)c2n1Cc1ccc(-c2ccccc2-c2nnn[nH]2)cc1
39 nM |  |  | CCCNc1nc2cccc(C(=O)O)c2n1Cc1ccc(-c2ccccc2-c2nnn[nH]2)cc1
190 nM |  |  | CCCOc1nc2cccc(C(=O)O)c2n1Cc1ccc(-c2ccccc2-c2nnn[nH]2)cc1
300 nM |  |  | CCSCc1nc2cccc(C(=O)O)c2n1Cc1ccc(-c2ccccc2-c2nnn[nH]2)cc1
650 nM |  |  | CCCCNc1nc2cccc(C(=O)O)c2n1Cc1ccc(-c2ccccc2-c2nnn[nH]2)cc1
82 nM |  |  | CC(C)c1nc2cccc(C(=O)O)c2n1Cc1ccc(-c2ccccc2-c2nnn[nH]2)cc1
150 nM |  |  | CCCCc1nc(Cl)c(CO)n1Cc1ccc(-c2ccccc2-c2nn[nH]n2)cc1 [LOSARTAN POTASSIUM]
 | 94% | 89% | COC(=O)c1cccc2nc(OC)n(Cc3ccc(-c4ccccc4-c4nn[nH]n4)cc3)c12
550 nM |  |  | CCCCc1nc2cccc(C(=O)O)c2n1Cc1ccc(-c2ccccc2-c2nnn[nH]2)cc1
120 nM |  |  | CCCSc1nc2cccc(C(=O)O)c2n1Cc1ccc(-c2ccccc2-c2nnn[nH]2)cc1

IC50 [1] | inhibition [2] | inhibition [3] | Structure (SMILES)
 | 63% | 29% | CCOCc1nc2cccc(C(=O)O)c2n1Cc1ccc(-c2ccccc2-c2nn[nH]n2)cc1
62 nM |  |  | CCNc1nc2cccc(C(=O)O)c2n1Cc1ccc(-c2ccccc2-c2nnn[nH]2)cc1
560 nM |  |  | CCCCCc1nc2cccc(C(=O)O)c2n1Cc1ccc(-c2ccccc2-c2nnn[nH]2)cc1
 | 14% | 12% | C=CCOc1nc2cccc(C(=O)OC)c2n1Cc1ccc(-c2ccccc2-c2nn[nH]n2)cc1
490 nM |  |  | COC(=O)c1cccc2nc(OC)n(Cc3ccc(-c4ccccc4-c4nnn[nH]4)cc3)c12
> 1000 nM |  |  | COC(=O)c1cccc2nc(OCC(F)(F)F)n(Cc3ccc(-c4ccccc4-c4nnn[nH]4)cc3)c12
> 1000 nM |  |  | CCN(C)c1nc2cccc(C(=O)O)c2n1Cc1ccc(-c2ccccc2-c2nnn[nH]2)cc1
32 nM |  |  | COc1nc2cccc(C(=O)O)c2n1Cc1ccc(-c2ccccc2-c2nnn[nH]2)cc1
> 1000 nM |  |  | O=C(O)c1cccc2nc(N3CCOCC3)n(Cc3ccc(-c4ccccc4-c4nnn[nH]4)cc3)c12
170 nM |  |  | CCSc1nc2cccc(C(=O)O)c2n1Cc1ccc(-c2ccccc2-c2nnn[nH]2)cc1
> 1000 nM |  |  | CCCCOc1nc2cccc(C(=O)OC)c2n1Cc1ccc(-c2ccccc2-c2nnn[nH]2)cc1
120 nM |  |  | CSc1nc2cccc(C(=O)O)c2n1Cc1ccc(-c2ccccc2-c2nnn[nH]2)cc1
3900 nM |  |  | CCC(C)c1nc2cccc(C(=O)O)c2n1Cc1ccc(-c2ccccc2-c2nnn[nH]2)cc1 (stereo not given)
170 nM |  |  | CNc1nc2cccc(C(=O)O)c2n1Cc1ccc(-c2ccccc2-c2nnn[nH]2)cc1
3200 nM |  |  | CC(C)Cc1nc2cccc(C(=O)O)c2n1Cc1ccc(-c2ccccc2-c2nnn[nH]2)cc1
> 1000 nM |  |  | CC[S+]([O-])c1nc2cccc(C(=O)OC)c2n1Cc1ccc(-c2ccccc2-c2nn[nH]n2)cc1 (stereo not given)
66 nM |  |  | CCOc1nc2cccc(C(=O)OC)c2n1Cc1ccc(-c2ccccc2-c2nnn[nH]2)cc1
